Test results taken from ChEMBL document CHEMBL4602735, “Discovery of (1H-Pyrazolo[3,4-c]pyridin-5-yl)sulfonamide Analogues as Hepatitis B Virus Capsid Assembly Modulators by Conformation Constraint” (J Med Chem, 2020).

Assays:
[1] = Oral bioavailability in C57BL/6 mouse liver at 200 mg/kg measured from 5 mins to 24 hrs by HPLC analysis; type: ADME, organism-based
Method in brief: (§1)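 Male C57BL/6 mice, n=3. Dosing 20 mg/kg i.v. or 100 mg/kg p.o. of parent; prodrug p.o. at 100 or 200 mg/kg. The parent compound was measured in blood/plasma and in liver from 5 min onward. Readouts were Cmax, Tmax, t1/2, CL, AUC and oral bioavailability.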

[2] = Cmax in C57BL/6 mouse liver at 200 mg/kg, po measured from 5 mins to 24 hrs by HPLC analysis; type: ADME, organism-based; design: dose 200 mg/kg, route oral; conditions: in vivo; method in brief: as §1
[3] = Tmax in C57BL/6 mouse blood at 200 mg/kg, po measured from 5 mins to 24 hrs by HPLC analysis; type: ADME, organism-based
Method in brief: (§2)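 Male C57BL/6 mice, single oral dose of prodrug at 100 or 200 mg/kg; blood and liver levels of the parent compound measured over time; N=3; Tmax taken from the concentration–time profiles.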

[4] = Solubility in pH 6.8 phosphate buffer at 1 mg at 25 degC by HPLC analysis; type: physicochemical; conditions: phosphate buffer, read-out: solubility
Method in brief: (§3)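 Solubility determined in water or 0.067 M phosphate buffer at pH 5.8, 6.8 and 7.4. Values are reported in mg/mL; ND means below the detection limit.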

[5] = AUC in C57BL/6 mouse liver at 100 mg/kg, po measured from 5 mins to 24 hrs by HPLC analysis; type: ADME, organism-based; design: time 0.083-24 hr, dose 100 mg/kg, route oral; conditions: in vivo; method in brief: as §1
[6] = Solubility in water at 1 mg at 25 degC by HPLC analysis; type: physicochemical; method in brief: as §3
[7] = Cmax in C57BL/6 mouse liver at 100 mg/kg, po measured from 5 mins to 24 hrs by HPLC analysis; type: ADME, organism-based; design: dose 100 mg/kg, route oral; conditions: in vivo; method in brief: as §1
[8] = AUC in C57BL/6 mouse plasma at 200 mg/kg, po measured from 5 mins to 24 hrs by HPLC analysis; type: ADME, organism-based; design: time 0.083-24 hr, dose 200 mg/kg, route oral; method in brief: as §1
[9] = Tmax in C57BL/6 mouse liver at 200 mg/kg, po measured from 5 mins to 24 hrs by HPLC analysis; type: ADME, organism-based; method in brief: as §2
[10] = AUC in C57BL/6 mouse plasma at 100 mg/kg, po measured from 5 mins to 24 hrs by HPLC analysis; type: ADME, organism-based; design: time upper 24 hr, dose 100 mg/kg, time lower 0.083 hr, route oral; method in brief: as §1
[11] = Solubility in pH 7.4 phosphate buffer at 1 mg at 25 degC by HPLC analysis; type: physicochemical; method in brief: as §3
[12] = AUC in C57BL/6 mouse liver at 200 mg/kg, po measured from 5 mins to 24 hrs by HPLC analysis; type: ADME, organism-based; design: time upper 24 hr, dose 200 mg/kg, time lower 0.083 hr, route oral; conditions: in vivo; method in brief: as §1
[13] = Cmax in C57BL/6 mouse blood at 200 mg/kg, po measured from 5 mins to 24 hrs by HPLC analysis; type: ADME, organism-based; design: dose 200 mg/kg, route oral; method in brief: as §1
[14] = Tmax in C57BL/6 mouse blood at 100 mg/kg, po measured from 5 mins to 24 hrs by HPLC analysis; type: ADME, organism-based; method in brief: as §2
[15] = Half life in mouse plasma by HPLC analysis; conditions: in vitro
[16] = Drug level in C57BL/6 mouse liver at 100 mg/kg, po measured after 5 mins by HPLC analysis; type: ADME, organism-based; conditions: in vivo
[17] = Solubility in pH 5.8 phosphate buffer at 1 mg at 25 degC by HPLC analysis; type: physicochemical; method in brief: as §3
[18] = Oral bioavailability in C57BL/6 mouse liver at 100 mg/kg measured from 5 mins to 24 hrs by HPLC analysis; type: ADME, organism-based; method in brief: as §1
[19] = Tmax in C57BL/6 mouse liver at 100 mg/kg, po measured from 5 mins to 24 hrs by HPLC analysis; type: ADME, organism-based; method in brief: as §2
[20] = Cmax in C57BL/6 mouse blood at 100 mg/kg, po measured from 5 mins to 24 hrs by HPLC analysis; type: ADME, organism-based; design: dose 100 mg/kg, route oral; method in brief: as §1

bioavailability [1]: 132%
Cmax [2]: 59 nmol/g
Tmax [3]: 1 h
solubility [4]: 6650 µg/mL
AUC [5]: 306 nmol·h/g
solubility [6]: 8130 µg/mL
Cmax [7]: 40 nmol/g
AUC [8]: 21100 ng·h/mL
Tmax [9]: 4 h
AUC [10]: 7010 ng·h/mL
solubility [11]: 31 µg/mL
AUC [12]: 482 nmol·h/g
Cmax [13]: 8.84 µM
Tmax [14]: 1 h
half-life [15]: 0.783 h
Drug uptake [16]: > 10 nmol/g
solubility [17]: 7600 µg/mL
bioavailability [18]: 87.6%
Tmax [19]: 2 h
Cmax [20]: 3.73 µM
SMILES: Cc1cc(Nc2nn(C3CC3)c3cnc(S(=O)(=O)N4CCC(OC(=O)CN(C)C)CC4)cc23)ccc1F.O=C(O)CC(O)(CC(=O)O)C(=O)O
